Measured values reported in ChEMBL document CHEMBL3244342, “Haloacetamido analogues of 2-amino-2-deoxy-D-glucose and 2-amino-2-deoxy-D-galactose. Syntheses and effects on the Friend murine erythroleukemia” (J Med Chem, 1978).
The source made the active and inactive calls. The calls are words filed in the database; no cut-off is given here.

Assays:
Leukemia cell [1] = experiment: Induction of cell differentiation in DBA/2J mouse Friend erythroleukemia cells assessed as proportion of hemoglobin containing cells at IC50 concentration for antiproliferative effect after 3 days by benzidine peroxide staining; assay type: functional, cell-based
How it was run: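 Exponentially growing cells seeded at 10^5 cells/mL in DMEM with 10% fetal calf serum at 37 °C and 10% CO2, incubated 3 days with the analogue. Ethanol vehicle final ≤0.125%. Hemoglobin-containing cells scored by benzidine peroxide stain. Controls received no drug or the inducer bis(acetyl)diaminopentane.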

[2] = Toxicity in ip dosed BDF1 mouse assessed as animal killed administered as single dose; details: in vivo
[3] = Antiproliferative activity against DBA/2J mouse Friend erythroleukemia cells after 3 days by cell counter; assay type: functional, cell-based; details: Leukemia cell, 72 h
How it was run: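 Log-phase suspension cultures in DMEM with 10% fetal calf serum, penicillin/streptomycin, 37 °C, 10% CO2, seeded at 10^5 cells/mL. Continuous exposure to a range of concentrations for 3 days. Water-insoluble agents given in ethanol (final ≤0.125%). Cells counted by Coulter counter. IC50 is the concentration giving 50% inhibition of multiplication versus vehicle-treated controls.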

Leukemia cell [4] = experiment: Antitumor activity against DBA/2J mouse Friend erythroleukemia cells allografted ip dosed DBA/2 mouse assessed as increase in host survival time administered on days 1, 2 and 3 after tumor transplantation; assay type: functional, organism-based
[5] = Inhibition of cell growth of DBA/2J mouse Friend erythroleukemia cells at 4 uM after 3 days in presence of bis(acetyl)diaminopentane; assay type: functional; details: Leukemia cell, 72 h
How it was run: (§1)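 Exponentially growing cells seeded at 10^5 cells/mL, exposed for 3 days to 4.5 mM bis(acetyl)diaminopentane together with the analogue. Cell numbers counted by Coulter counter. Cytostasis expressed relative to untreated control cultures.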

[6] = Inhibition of bis(acetyl)diaminopentane-induced cell differentiation in DBA/2J mouse Friend erythroleukemia cells assessed as proportion of hemoglobin containing cells at 1 mM after 3 days by benzidine peroxide staining (reference value: 82.2 +/- 2.4%); assay type: functional; details: Leukemia cell, 72 h
[7] = Inhibition of cell growth of DBA/2J mouse Friend erythroleukemia cells at 1 mM after 3 days in presence of bis(acetyl)diaminopentane; assay type: functional; details: Leukemia cell, 72 h
How it was run: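 Log-phase Friend erythroleukemia cells (DBA/2J origin) were seeded at 10⁵ cells/mL in DMEM plus 10% fetal calf serum at 37 °C under 10% CO₂. Analogue at 1 mM was combined with the inducer bis(acetyl)diaminopentane at 4.5 mM. After 3 days, cell numbers were counted with a Coulter counter to give percent cytostasis.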

[8] = Inhibition of cell growth of DBA/2J mouse Friend erythroleukemia cells at 0.4 mM after 3 days in presence of bis(acetyl)diaminopentane; assay type: functional; details: Leukemia cell, 72 h; how it was run: as §1
[9] = Bis(acetyl)diaminopentane-induced cell differentiation in DBA/2J mouse Friend erythroleukemia cells assessed as proportion of hemoglobin containing cells at 0.4 mM after 3 days by benzidine peroxide staining (reference value: 82.2 +/- 2.4%); details: Leukemia cell, 72 h

Which Activity (Leukemia cell [1]) does the source give for `CC(=O)OC[C@H]1O[C@@H](OC(C)=O)[C@H](NC(=O)CBr)[C@@H](OC(C)=O)[C@@H]1OC(C)=O` here?
Its Activity is “inactive”.

And the LD50 [2]?
Its LD50 is 210 µmol/kg.

And the IC50 [3]?
The IC50 was 3 µM.

And the Activity (Leukemia cell [4])?
Its Activity is “inactive”.

What does the source list for `CC(=O)OC[C@H]1O[C@@H](OC(C)=O)[C@H](NC(=O)CF)[C@@H](OC(C)=O)[C@H]1OC(C)=O`?
Activity (Leukemia cell [1]): inactive; LD50 [2]: 980 µmol/kg; IC50 [3]: 60 µM; Activity (Leukemia cell [4]): inactive

With `O=C(CCl)N[C@@H]1[C@@H](O)[C@@H](O)[C@@H](CO)O[C@H]1O` as the compound, how does the LD50 [2] read?
Its LD50 is 1500 µmol/kg.

What about the Activity (Leukemia cell [4]) of the same compound?
The Activity was “inactive”.

What does the source list for `O=C(CF)N[C@@H]1[C@@H](O)[C@@H](O)[C@@H](CO)O[C@H]1O`?
LD50 [2]: 740 µmol/kg; Activity (Leukemia cell [4]): inactive

Which Activity (Leukemia cell [1]) does the source give for `CC(=O)OC[C@H]1O[C@@H](OC(C)=O)[C@H](NC(=O)CBr)[C@@H](OC(C)=O)[C@H]1OC(C)=O` here?
The Activity was “inactive”.

And the LD50 [2]?
The LD50 was 220 µmol/kg.

What about the IC50 [3] of the same compound?
The IC50 was 4 µM.

And the inhibition at 4 µM [5]?
The inhibition at 4 µM was 83%.

And the Activity (Leukemia cell [4])?
The Activity was “inactive”.

For `O=C(CF)N[C@@H]1[C@@H](O)[C@H](O)[C@@H](CO)O[C@H]1O`, which Activity (Leukemia cell [1]) is on record?
Its Activity is “inactive”.

And the LD50 [2]?
Its LD50 is 180 µmol/kg.

And the IC50 [3]?
The IC50 was 1000 µM.

What about the inhibition at 1000 µM [6] of the same compound?
The inhibition at 1000 µM was 69.5%.

What about the inhibition at 1000 µM [7] of the same compound?
Its inhibition at 1000 µM is 83%.

What about the Activity (Leukemia cell [4]) of the same compound?
Its Activity is “inactive”.

Which LD50 [2] does the source give for `O=C(O)CF` [FLUOROACETATE] here?
Its LD50 is 100 µmol/kg.

What about the Activity (Leukemia cell [4]) of the same compound?
The Activity was “inactive”.

With `O=C(CCl)N[C@@H]1[C@@H](O)[C@H](O)[C@@H](CO)O[C@H]1O` as the compound, how does the Activity (Leukemia cell [1]) read?
The Activity was “inactive”.

What about the LD50 [2] of the same compound?
Its LD50 is 2000 µmol/kg.

And the IC50 [3]?
Its IC50 is 400 µM.

What about the inhibition at 400 µM [8] of the same compound?
The inhibition at 400 µM was 83%.

What about the Activity (Leukemia cell [4]) of the same compound?
Its Activity is “inactive”.

What about the benzidine-positive cells % at 400 µM [9] of the same compound?
The benzidine-positive cells % at 400 µM was 24%.

For `O=C(CBr)N[C@@H]1[C@@H](O)[C@H](O)[C@@H](CO)O[C@H]1O`, which LD50 [2] is on record?
Its LD50 is over 2400 µmol/kg.

And the Activity (Leukemia cell [4])?
The Activity was “inactive”.

Which results are given for `CC(=O)N[C@H]1[C@H](OC(C)=O)O[C@H](COC(C)=O)[C@@H](OC(C)=O)[C@@H]1OC(C)=O`?
IC50 [3]: 400 µM; Activity (Leukemia cell [4]): inactive

For `NC(=O)CCl`, which IC50 [3] is on record?
The IC50 was 200 µM.

And the Activity (Leukemia cell [4])?
The Activity was “inactive”.

Which results are given for `O=C(CBr)N[C@@H]1[C@@H](O)[C@@H](O)[C@@H](CO)O[C@H]1O`?
LD50 [2]: 1700 µmol/kg; Activity (Leukemia cell [4]): inactive

With `CC(=O)OC[C@H]1O[C@@H](OC(C)=O)[C@H](NC(=O)CCl)[C@@H](OC(C)=O)[C@@H]1OC(C)=O` as the compound, how does the Activity (Leukemia cell [1]) read?
The Activity was “inactive”.

And the LD50 [2]?
Its LD50 is 940 µmol/kg.

What about the IC50 [3] of the same compound?
Its IC50 is 8 µM.

What about the Activity (Leukemia cell [4]) of the same compound?
Its Activity is “inactive”.

For `CC(=O)OC[C@H]1O[C@@H](OC(C)=O)[C@H](NC(=O)CCl)[C@@H](OC(C)=O)[C@H]1OC(C)=O`, which Activity (Leukemia cell [1]) is on record?
The Activity was “inactive”.

And the LD50 [2]?
The LD50 was 670 µmol/kg.

And the IC50 [3]?
The IC50 was 15 µM.

What about the Activity (Leukemia cell [4]) of the same compound?
The Activity was “inactive”.

Which results are given for `CC(=O)OC[C@H]1O[C@@H](OC(C)=O)[C@H](NC(=O)CF)[C@@H](OC(C)=O)[C@@H]1OC(C)=O`?
Activity (Leukemia cell [1]): inactive; LD50 [2]: 170 µmol/kg; IC50 [3]: 60 µM; Activity (Leukemia cell [4]): inactive
